According to ChEMBL document CHEMBL3588757, “Structure-based design, synthesis and biological testing of piperazine-linked bis-epipodophyllotoxin etoposide analogs” (Bioorg Med Chem, 2015):
The source made the active and inactive calls. The rule behind the calls is not given here.

Experiments:
MOLT-4 = assay: Cytotoxicity against human MOLT4 cells assessed as cell growth at 10 uM; type: functional; conditions: read-out: Activity
Malme-3M = assay: Cytotoxicity against human MALME-3M cells assessed as cell growth at 10 uM; type: functional; conditions: read-out: Activity
K562 [1] = assay: Cytotoxicity against human K562 cells assessed as cell growth inhibition after 72 hrs by MTS assay; type: functional, cell-based; conditions: K562, 72 h
OVCAR-8 = assay: Cytotoxicity against human OVCAR8 cells assessed as cell growth at 10 uM; type: functional; conditions: read-out: Activity
SK-MEL-5 = assay: Cytotoxicity against human SK-MEL-5 cells assessed as cell growth at 10 uM; type: functional; conditions: read-out: Activity
HL-60(TB) = assay: Cytotoxicity against human HL-60(TB) cells assessed as cell growth at 10 uM; type: functional; conditions: read-out: Activity
[2] = molecular target: DNA topoisomerase 2-alpha (Homo sapiens) (UniProt P11388); assay: Inhibition of full-length human recombinant topoisomerase 2-alpha-mediated decatenation activity of kDNA by ethidium bromide based gel-assay
RXF 393 = assay: Cytotoxicity against human RXF393 cells assessed as cell growth at 10 uM; type: functional; conditions: read-out: Activity
SNB-19 = assay: Cytotoxicity against human SNB19 cells assessed as cell growth at 10 uM; type: functional; conditions: read-out: Activity
[3] = Cytotoxicity against human Hs578T cells assessed as cell growth at 10 uM; type: functional; conditions: Hs-578T, read-out: Activity
HOP-92 = assay: Cytotoxicity against human HOP92 cells assessed as cell growth at 10 uM; type: functional; conditions: read-out: Activity
SR = assay: Cytotoxicity against human SR cells assessed as cell growth at 10 uM; type: functional; conditions: read-out: Activity
COLO 205 = assay: Cytotoxicity against human COLO205 cells assessed as cell growth at 10 uM; type: functional; conditions: read-out: Activity
MDA-MB-231 = assay: Cytotoxicity against human MDA-MB-231/ATCC cells assessed as cell growth at 10 uM; type: functional; conditions: read-out: Activity
MDA-MB-468 = assay: Cytotoxicity against human MDA-MB-468 cells assessed as cell growth at 10 uM; type: functional; conditions: read-out: Activity
T47D = assay: Cytotoxicity against human T47D cells assessed as cell growth at 10 uM; type: functional; conditions: read-out: Activity
BT-549 = assay: Cytotoxicity against human BT549 cells assessed as cell growth at 10 uM; type: functional; conditions: read-out: Activity
HCT-116 = assay: Cytotoxicity against human HCT116 cells assessed as cell growth at 10 uM; type: functional; conditions: read-out: Activity
K562 [4] = assay: Relative resistance, ratio of IC50 for etoposide-resistant human K/VP.5 cells to IC50 for human K562 cells; type: functional
TK-10 = assay: Cytotoxicity against human TK10 cells assessed as cell growth at 10 uM; type: functional; conditions: read-out: Activity
[5] = Cytotoxicity against human NCI-ADR-RES cells assessed as cell growth at 10 uM; type: functional; conditions: read-out: Activity
A549 = assay: Cytotoxicity against human A549/ATCC cells assessed as cell growth at 10 uM; type: functional; conditions: read-out: Activity
UACC-257 = assay: Cytotoxicity against human UACC257 cells assessed as cell growth at 10 uM; type: functional; conditions: read-out: Activity
OVCAR-5 = assay: Cytotoxicity against human OVCAR5 cells assessed as cell growth at 10 uM; type: functional; conditions: read-out: Activity
UACC-62 = assay: Cytotoxicity against human UACC62 cells assessed as cell growth at 10 uM; type: functional; conditions: read-out: Activity
SF-268 = assay: Cytotoxicity against human SF268 cells assessed as cell growth at 10 uM; type: functional; conditions: read-out: Activity
RPMI-8226 = assay: Cytotoxicity against human RPMI8226 cells assessed as cell growth at 10 uM; type: functional; conditions: read-out: Activity
IGROV-1 = assay: Cytotoxicity against human IGROV1 cells assessed as cell growth at 10 uM; type: functional; conditions: read-out: Activity
OVCAR-3 = assay: Cytotoxicity against human OVCAR3 cells assessed as cell growth at 10 uM; type: functional; conditions: read-out: Activity
CCRF-CEM = assay: Cytotoxicity against human CCRF-CEM cells assessed as cell growth at 10 uM; type: functional; conditions: read-out: Activity
SNB-75 = assay: Cytotoxicity against human SNB75 cells assessed as cell growth at 10 uM; type: functional; conditions: read-out: Activity
A498 = assay: Cytotoxicity against human A498 cells assessed as cell growth at 10 uM; type: functional; conditions: read-out: Activity
HCC 2998 = assay: Cytotoxicity against human HCC2998 cells assessed as cell growth at 10 uM; type: functional; conditions: read-out: Activity
UO-31 = assay: Cytotoxicity against human UO31 cells assessed as cell growth at 10 uM; type: functional; conditions: read-out: Activity
PC-3 = assay: Cytotoxicity against human PC3 cells assessed as cell growth at 10 uM; type: functional; conditions: read-out: Activity
DU-145 = assay: Cytotoxicity against human DU145 cells assessed as cell growth at 10 uM; type: functional; conditions: read-out: Activity
SF-295 = assay: Cytotoxicity against human SF295 cells assessed as cell growth at 10 uM; type: functional; conditions: read-out: Activity
OVCAR-4 = assay: Cytotoxicity against human OVCAR4 cells assessed as cell growth at 10 uM; type: functional; conditions: read-out: Activity
NCI-H226 = assay: Cytotoxicity against human NCI-H226 cells assessed as cell growth at 10 uM; type: functional; conditions: read-out: Activity
NCI-H23 = assay: Cytotoxicity against human NCI-H23 cells assessed as cell growth at 10 uM; type: functional; conditions: read-out: Activity
MCF7 = assay: Cytotoxicity against human MCF7 cells assessed as cell growth at 10 uM; type: functional; conditions: read-out: Activity
786-0 = assay: Cytotoxicity against human 786-0 cells assessed as cell growth at 10 uM; type: functional; conditions: read-out: Activity
K562 [6] = assay: Cytotoxicity against human K562 cells assessed as cell growth at 10 uM; type: functional; conditions: read-out: Activity
SF-539 = assay: Cytotoxicity against human SF539 cells assessed as cell growth at 10 uM; type: functional; conditions: read-out: Activity
KM12 = assay: Cytotoxicity against human KM12 cells assessed as cell growth at 10 uM; type: functional; conditions: read-out: Activity
CAKI-1 = assay: Cytotoxicity against human Caki1 cells assessed as cell growth at 10 uM; type: functional; conditions: read-out: Activity
[7] = molecular target: DNA topoisomerase 2-alpha (Homo sapiens) (UniProt P11388); assay: Inhibition of full-length human recombinant topoisomerase 2-alpha mediated relaxation and cleavage of supercoiled pBR322 plasmid DNA to linear DNA by ethidium bromide staining based gel electrophoresis assay
Summary of the method: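 Recombinant full-length human topoisomerase IIα with supercoiled pBR322 DNA at 37 °C. Components mixed on ice before drug addition. Complexes trapped with SDS; products run on ethidium bromide gels. Linear DNA identified against a HindIII-linearized marker; repeated on three days.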

SK-MEL-2 = assay: Cytotoxicity against human SK-MEL-2 cells assessed as cell growth at 10 uM; type: functional; conditions: read-out: Activity
SK-OV-3 = assay: Cytotoxicity against human SKOV3 cells assessed as cell growth at 10 uM; type: functional; conditions: read-out: Activity
HT-29 = assay: Cytotoxicity against human HT-29 cells assessed as cell growth at 10 uM; type: functional; conditions: read-out: Activity
SN12C = assay: Cytotoxicity against human SN12C cells assessed as cell growth at 10 uM; type: functional; conditions: read-out: Activity
MDA-MB-435 = assay: Cytotoxicity against human MDA-MB-435 cells assessed as cell growth at 10 uM; type: functional; conditions: read-out: Activity
[8] = Cytotoxicity against etoposide-resistant human K/VP.5 cells assessed as cell growth inhibition after 72 hrs by MTS assay; type: functional, cell-based; conditions: K/VP.5, 72 h
Summary of the method: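 K/VP.5 cells are a K562-derived subline, 26-fold etoposide-resistant, with decreased topoisomerase IIα mRNA and protein. Cells were grown in suspension in αMEM with 10% fetal calf serum. Drugs were given from DMSO stocks, with final DMSO typically 0.4% or less. Read-out was MTS absorbance after 72 h. Typically nine concentrations were run in duplicate on two days. IC50 came from a four-parameter logistic fit.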

M14 = assay: Cytotoxicity against human M14 cells assessed as cell growth at 10 uM; type: functional; conditions: read-out: Activity
HCT-15 = assay: Cytotoxicity against human HCT15 cells assessed as cell growth at 10 uM; type: functional; conditions: read-out: Activity
NCI-H322M = assay: Cytotoxicity against human NCI-H322M cells assessed as cell growth at 10 uM; type: functional; conditions: read-out: Activity
HOP-62 = assay: Cytotoxicity against human HOP62 cells assessed as cell growth at 10 uM; type: functional; conditions: read-out: Activity
SW-620 = assay: Cytotoxicity against human SW620 cells assessed as cell growth at 10 uM; type: functional; conditions: read-out: Activity
U-251 = assay: Cytotoxicity against human U251 cells assessed as cell growth at 10 uM; type: functional; conditions: read-out: Activity
ACHN = assay: Cytotoxicity against human ACHN cells assessed as cell growth at 10 uM; type: functional; conditions: read-out: Activity
SK-MEL-28 = assay: Cytotoxicity against human SK-MEL-28 cells assessed as cell growth at 10 uM; type: functional; conditions: read-out: Activity
NCI-H460 = assay: Cytotoxicity against human NCI-H460 cells assessed as cell growth at 10 uM; type: functional; conditions: read-out: Activity

DNA topoisomerase 2-alpha (Homo sapiens), sequence (P11388 whole entry): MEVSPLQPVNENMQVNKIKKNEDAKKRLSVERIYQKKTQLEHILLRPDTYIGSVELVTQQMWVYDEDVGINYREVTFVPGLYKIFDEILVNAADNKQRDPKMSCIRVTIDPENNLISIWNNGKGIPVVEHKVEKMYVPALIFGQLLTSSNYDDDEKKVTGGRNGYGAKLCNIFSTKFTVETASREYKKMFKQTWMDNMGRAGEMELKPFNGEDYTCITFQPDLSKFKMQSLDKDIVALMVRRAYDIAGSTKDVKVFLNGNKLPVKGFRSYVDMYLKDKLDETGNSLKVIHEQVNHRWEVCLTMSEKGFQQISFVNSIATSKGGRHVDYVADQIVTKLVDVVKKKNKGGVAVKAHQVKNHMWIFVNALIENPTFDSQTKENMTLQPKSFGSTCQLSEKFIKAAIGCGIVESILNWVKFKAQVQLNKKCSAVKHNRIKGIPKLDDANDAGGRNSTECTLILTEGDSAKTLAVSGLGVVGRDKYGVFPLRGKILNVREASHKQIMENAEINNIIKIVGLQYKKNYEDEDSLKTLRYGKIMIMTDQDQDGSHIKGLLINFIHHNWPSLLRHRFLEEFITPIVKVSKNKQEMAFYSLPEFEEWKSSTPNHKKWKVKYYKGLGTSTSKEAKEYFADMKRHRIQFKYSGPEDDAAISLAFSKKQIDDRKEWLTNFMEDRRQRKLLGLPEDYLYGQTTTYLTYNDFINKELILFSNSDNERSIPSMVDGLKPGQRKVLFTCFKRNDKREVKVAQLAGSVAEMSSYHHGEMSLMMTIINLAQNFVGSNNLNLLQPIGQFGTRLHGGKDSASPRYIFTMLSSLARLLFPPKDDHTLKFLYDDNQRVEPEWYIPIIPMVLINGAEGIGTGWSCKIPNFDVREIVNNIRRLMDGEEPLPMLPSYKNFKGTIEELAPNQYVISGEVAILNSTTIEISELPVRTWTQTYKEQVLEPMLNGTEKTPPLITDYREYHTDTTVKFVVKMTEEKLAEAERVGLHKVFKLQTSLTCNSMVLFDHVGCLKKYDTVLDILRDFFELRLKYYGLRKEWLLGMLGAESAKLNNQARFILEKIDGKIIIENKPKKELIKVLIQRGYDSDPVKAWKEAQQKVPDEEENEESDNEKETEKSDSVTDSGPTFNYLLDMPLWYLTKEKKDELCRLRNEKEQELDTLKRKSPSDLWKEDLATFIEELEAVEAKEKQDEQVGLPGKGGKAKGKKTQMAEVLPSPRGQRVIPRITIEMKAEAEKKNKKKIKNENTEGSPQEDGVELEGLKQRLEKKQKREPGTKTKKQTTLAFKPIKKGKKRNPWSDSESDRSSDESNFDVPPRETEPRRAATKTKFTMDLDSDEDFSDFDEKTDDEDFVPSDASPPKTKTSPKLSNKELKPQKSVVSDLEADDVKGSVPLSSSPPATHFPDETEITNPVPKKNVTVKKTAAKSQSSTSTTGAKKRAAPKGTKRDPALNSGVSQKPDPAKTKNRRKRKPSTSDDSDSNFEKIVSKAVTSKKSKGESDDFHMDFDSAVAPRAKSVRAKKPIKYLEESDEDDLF

COc1cc([C@@H]2c3cc4c(cc3[C@@H](NC(=O)CN3CCN(CCCN5CCN(CC(=O)N[C@@H]6c7cc8c(cc7[C@@H](c7cc(OC)c(O)c(OC)c7)[C@H]7C(=O)OC[C@@H]76)OCO8)CC5)CC3)[C@H]3COC(=O)[C@H]23)OCO4)cc(OC)c1O
growth at 10 µM (MOLT-4): 10.9% | growth at 10 µM (Malme-3M): 68.1% | IC50 (K562 [1]): 525 nM | growth at 10 µM (OVCAR-8): 95.5% | growth at 10 µM (SK-MEL-5): 77.6% | growth at 10 µM (HL-60(TB)): 26.7% | inhibition [2]: Active | growth at 10 µM (RXF 393): 90.2% | growth at 10 µM (SNB-19): 59.3% | growth at 10 µM [3]: 95.2% | growth at 10 µM (HOP-92): 65.7% | growth at 10 µM (SR): 15.2% | growth at 10 µM (COLO 205): 53.9% | growth at 10 µM (MDA-MB-231): 93.9% | growth at 10 µM (MDA-MB-468): 93.8% | growth at 10 µM (T47D): 56.9% | growth at 10 µM (BT-549): 69.6% | growth at 10 µM (HCT-116): 64.6% | Ratio IC50 (K562 [4]): 14.2 | growth at 10 µM (TK-10): 88.7% | growth at 10 µM [5]: 103% | growth at 10 µM (A549): 47% | growth at 10 µM (UACC-257): 79.7% | growth at 10 µM (OVCAR-5): 102% | growth at 10 µM (UACC-62): 56.4% | growth at 10 µM (SF-268): 69.6% | growth at 10 µM (RPMI-8226): 63.4% | growth at 10 µM (IGROV-1): 71.8% | growth at 10 µM (OVCAR-3): 98.2% | growth at 10 µM (CCRF-CEM): 12.8% | growth at 10 µM (SNB-75): 66.8% | growth at 10 µM (A498): 65% | growth at 10 µM (HCC 2998): 97.8% | growth at 10 µM (UO-31): 93.1% | growth at 10 µM (PC-3): 79.8% | growth at 10 µM (DU-145): 83.5% | growth at 10 µM (SF-295): 94.5% | growth at 10 µM (OVCAR-4): 95.6% | growth at 10 µM (NCI-H226): 86% | growth at 10 µM (NCI-H23): 84.2% | growth at 10 µM (MCF7): 26% | growth at 10 µM (786-0): 95.9% | growth at 10 µM (K562 [6]): 61.9% | growth at 10 µM (SF-539): 77.8% | growth at 10 µM (KM12): 87.9% | growth at 10 µM (CAKI-1): 97% | Effect on topoisomerase 2-alpha DNA cleavage (qualitative) [7]: Dose-dependent effect | growth at 10 µM (SK-MEL-2): 101% | growth at 10 µM (SK-OV-3): 96.7% | growth at 10 µM (HT-29): 89.5% | growth at 10 µM (SN12C): 57.8% | growth at 10 µM (MDA-MB-435): 88.6% | IC50 [8]: 7.5 µM | growth at 10 µM (M14): 95.4% | growth at 10 µM (HCT-15): 98.6% | growth at 10 µM (NCI-H322M): 104% | growth at 10 µM (HOP-62): 75.9% | growth at 10 µM (SW-620): 54.9% | growth at 10 µM (U-251): 45.1% | growth at 10 µM (ACHN): 92.5% | growth at 10 µM (SK-MEL-28): 85.9% | growth at 10 µM (NCI-H460): 24.3%
